According to the RNAGym collection of RNA variant scans (doi:10.1038/nmeth.2970):

B1: NELF-E aptamer (parent)
chain: CCCAACGACUGCCGAGCGAGAUUACGCUUGAGCGCCCCACUGAGGAUGCCCACGGGCGAUUGGGGCACGG

Variants of: B1
Test: HiTS-RAP
Conditions: with NELF-E (Drosophila)
Summary of the method: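 Aptamer DNA templates bearing a T7 promoter and a ter site were sequenced on an Illumina GAIIx flowcell. T7 RNA polymerase then transcribed them in situ, and GST-Tus halted transcription over 30 minutes at 37°C. After a 30-minute room-temperature equilibration with NELF-E-mOrange at 0.064 to 1000 nM in HEPES binding buffer, clusters were imaged, using only the first binding curve. Intensities normalised to sequencing intensity were averaged per sequence and fitted with weighted Hill fits to give Kd, retaining only fits whose variance stayed under 1,000,000.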
With CCCAACAACUGCCGAGCGAGAUUACGCUUGAGCGCCCCACGGAGGAUGCCCACGGGCGAUUGGGGCACGG [G7A U41G] the Kd was 6.05 nM. With CCCAACCACUGCCGAGCGAGAUUACGCUUGAGCGCCCCACUGAGGAUGCCCACGGGCGAUUGGGGCACGG [G7C] the Kd was 6.43 nM. CCCAACCGCUGCCGAGCGAGAUUACGCUUGAGCGCCCCACUGAGGAUGCCCACGGGCGAUUGGGGCACGG [G7C A8G] showed a Kd of 5.81 nM. For CCCAACCACUUCCGAGCGAGAUUACGCUUGAGCGCCCCACUGAGGAUGCCCACGGGCGAUUGGGGCACGG [G7C G11U], the Kd was 7.68 nM. For CCCAACCACGGCCGAGCGAGAUUACGCUUGAGCGCCCCACUGAGGAUGCCCACGGGCGAUUGGGGCACGG [G7C U10G], the Kd was 6.28 nM. Work on CCCAACUACUGCCGAGCGAGAUUACGCUUGAGCGCCCCACUGAGGAUGCCCACGGGCGAUUGGGGCACGG [G7U] yielded a Kd of 5.55 nM. For CCCAACUCCUGCCGAGCGAGAUUACGCUUGAGCGCCCCACUGAGGAUGCCCACGGGCGAUUGGGGCACGG [G7U A8C], the Kd was 7.45 nM. For CCCAACUGCUGCCGAGCGAGAUUACGCUUGAGCGCCCCACUGAGGAUGCCCACGGGCGAUUGGGGCACGG [G7U A8G], the Kd was 5.66 nM. Work on CCCAACUUCUGCCGAGCGAGAUUACGCUUGAGCGCCCCACUGAGGAUGCCCACGGGCGAUUGGGGCACGG [G7U A8U] yielded a Kd of 6.38 nM. For CCCAACUACUGCCGGGCGAGAUUACGCUUGAGCGCCCCACUGAGGAUGCCCACGGGCGAUUGGGGCACGG [G7U A15G], the Kd was 5.56 nM. Work on CCCAACUACUGCCGUGCGAGAUUACGCUUGAGCGCCCCACUGAGGAUGCCCACGGGCGAUUGGGGCACGG [G7U A15U] yielded a Kd of 6 nM. With CCCAACUACUGCCGAGCGGGAUUACGCUUGAGCGCCCCACUGAGGAUGCCCACGGGCGAUUGGGGCACGG [G7U A19G] the Kd was 6.23 nM. Variant CCCAACUACUGCCGAGCGUGAUUACGCUUGAGCGCCCCACUGAGGAUGCCCACGGGCGAUUGGGGCACGG [G7U A19U] has a Kd of 6.31 nM. CCCAACUACUGCCGAGCGAGGUUACGCUUGAGCGCCCCACUGAGGAUGCCCACGGGCGAUUGGGGCACGG [G7U A21G] was tested, and the Kd was 6.51 nM. For CCCAACUACUGCCGAGCGAGUUUACGCUUGAGCGCCCCACUGAGGAUGCCCACGGGCGAUUGGGGCACGG [G7U A21U], the Kd was 5.79 nM. CCCAACUACUGCCGAGCGAGAUUGCGCUUGAGCGCCCCACUGAGGAUGCCCACGGGCGAUUGGGGCACGG [G7U A24G] gave a Kd of 6.71 nM. In the case of CCCAACUACUGCCGAGCGAGAUUUCGCUUGAGCGCCCCACUGAGGAUGCCCACGGGCGAUUGGGGCACGG [G7U A24U], the Kd is reported as 6.81 nM. For CCCAACUACUGCCGAGCGAGAUUACGCUUGGGCGCCCCACUGAGGAUGCCCACGGGCGAUUGGGGCACGG [G7U A31G], the Kd was 7.34 nM. With CCCAACUACUGCCGAGCGAGAUUACGCUUGUGCGCCCCACUGAGGAUGCCCACGGGCGAUUGGGGCACGG [G7U A31U] the Kd was 5.33 nM. In the case of CCCAACUACUGCCGAGCGAGAUUACGCUUGAGCGCCCCGCUGAGGAUGCCCACGGGCGAUUGGGGCACGG [G7U A39G], the Kd is reported as 11.4 nM. For CCCAACUACUGCCGAGCGAGAUUACGCUUGAGCGCCCCUCUGAGGAUGCCCACGGGCGAUUGGGGCACGG [G7U A39U], the Kd was 26.9 nM. For CCCAACUACUGCCGAGCGAGAUUACGCUUGAGCGCCCCACUGGGGAUGCCCACGGGCGAUUGGGGCACGG [G7U A43G], the Kd was 58 nM. For CCCAACUACUGCCGAGCGAGAUUACGCUUGAGCGCCCCACUGUGGAUGCCCACGGGCGAUUGGGGCACGG [G7U A43U], the Kd was 84.5 nM. With CCCAACUACUGCCGAGCGAGAUUACGCUUGAGCGCCCCACUGAGGGUGCCCACGGGCGAUUGGGGCACGG [G7U A46G] the Kd was 56 nM. In the case of CCCAACUACUGCCGAGCGAGAUUACGCUUGAGCGCCCCACUGAGGAUGCCCGCGGGCGAUUGGGGCACGG [G7U A52G], the Kd is reported as 4.13 nM. CCCAACUACUGCCGAGCGAGAUUACGCUUGAGCGCCCCACUGAGGAUGCCCUCGGGCGAUUGGGGCACGG [G7U A52U] gave a Kd of 19.3 nM. CCCAACUACUGCCGAGCGAGAUUACGCUUGAGCGCCCCACUGAGGAUGCCCACGGGCGGUUGGGGCACGG [G7U A59G] was tested, and the Kd was 67.6 nM. CCCAACUACUGCCGAGCGAGAUUACGCUUGAGCGCCCCACUGAGGAUGCCCACGGGCGUUUGGGGCACGG [G7U A59U] gave a Kd of 18.3 nM. For CCCAACUACUGCCGAGCGAGAUUACGCUUGAGCGCCCCACUGAGGAUGCCCACGGGCGAUUGGGGCGCGG [G7U A67G], the Kd was 7.45 nM. CCCAACUACUGCCGAGCGAGAUUACGCUUGAGCGCCCCACUGAGGAUGCCCACGGGCGAUUGGGGCUCGG [G7U A67U] gave a Kd of 9.65 nM. Variant CCCAACUAGUGCCGAGCGAGAUUACGCUUGAGCGCCCCACUGAGGAUGCCCACGGGCGAUUGGGGCACGG [G7U C9G] has a Kd of 6.28 nM. CCCAACUAUUGCCGAGCGAGAUUACGCUUGAGCGCCCCACUGAGGAUGCCCACGGGCGAUUGGGGCACGG [G7U C9U] showed a Kd of 6.52 nM. In the case of CCCAACUACUGGCGAGCGAGAUUACGCUUGAGCGCCCCACUGAGGAUGCCCACGGGCGAUUGGGGCACGG [G7U C12G], the Kd is reported as 6.89 nM. In the case of CCCAACUACUGUCGAGCGAGAUUACGCUUGAGCGCCCCACUGAGGAUGCCCACGGGCGAUUGGGGCACGG [G7U C12U], the Kd is reported as 5.94 nM. In the case of CCCAACUACUGCAGAGCGAGAUUACGCUUGAGCGCCCCACUGAGGAUGCCCACGGGCGAUUGGGGCACGG [G7U C13A], the Kd is reported as 6.82 nM. In the case of CCCAACUACUGCGGAGCGAGAUUACGCUUGAGCGCCCCACUGAGGAUGCCCACGGGCGAUUGGGGCACGG [G7U C13G], the Kd is reported as 5.83 nM. In the case of CCCAACUACUGCUGAGCGAGAUUACGCUUGAGCGCCCCACUGAGGAUGCCCACGGGCGAUUGGGGCACGG [G7U C13U], the Kd is reported as 5.75 nM. CCCAACUACUGCCGAGGGAGAUUACGCUUGAGCGCCCCACUGAGGAUGCCCACGGGCGAUUGGGGCACGG [G7U C17G] showed a Kd of 6.28 nM. For CCCAACUACUGCCGAGUGAGAUUACGCUUGAGCGCCCCACUGAGGAUGCCCACGGGCGAUUGGGGCACGG [G7U C17U], the Kd was 6.16 nM.
